Measured values: ChEMBL document CHEMBL1955778, “Design and synthesis of novel 7-aminoquinazoline derivatives: antitumor and anticonvulsant activities” (Bioorg Med Chem Lett, 2012)

Assays:
Assay type in all cases: functional
ACHN = assay: Growth inhibition of human ACHN cells at 10 uM relative to control; settings: read-out: GI
In short: (§1)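 Each cell line in a 60-line human tumour panel exposed to one 10 μM concentration. Growth inhibition percentage computed as 100 minus the percentage activity relative to control.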

TK-10 = assay: Growth inhibition of human TK10 cells at 10 uM relative to control; settings: read-out: GI
In short: (§2)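 Single-dose screen across the 60-cell-line human tumor panel at 10 μM. Growth inhibition is reported as a percentage, taken as 100 minus the % growth relative to untreated control.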

SK-MEL-5 = assay: Growth inhibition of human SK-MEL-5 cells at 10 uM relative to control; settings: read-out: GI; in short: as §1
SNB-19 = assay: Growth inhibition of human SNB19 cells at 10 uM relative to control; settings: read-out: GI; in short: as §2
HCT-116 = assay: Growth inhibition of human HCT116 cells at 10 uM relative to control; settings: read-out: GI; in short: as §1
Mus musculus [1] = assay: Anticonvulsant activity in mouse assessed as protection against strychnine-induced seizure at 1 mmol/kg, ip administered 30 min prior to strychnine-challenge measured after 60 mins relative to control
A498 = assay: Growth inhibition of human A498 cells at 10 uM relative to control; settings: read-out: GI; in short: as §1
A549 = assay: Growth inhibition of human A549 cells at 10 uM relative to control; settings: read-out: GI; in short: as §1
SF-295 = assay: Growth inhibition of human SF295 cells at 10 uM relative to control; settings: read-out: GI; in short: as §1
K562 = assay: Growth inhibition of human K562 cells at 10 uM relative to control; settings: read-out: GI; in short: as §1
MDA-MB-435 = assay: Growth inhibition of human MDA-MB-435 cells at 10 uM relative to control; settings: read-out: GI; in short: as §1
Malme-3M = assay: Growth inhibition of human MALME-3M cells at 10 uM relative to control; settings: read-out: GI; in short: as §1
UO-31 = assay: Growth inhibition of human UO31 cells at 10 uM relative to control; settings: read-out: GI; in short: as §2
M14 = assay: Growth inhibition of human M14 cells at 10 uM relative to control; settings: read-out: GI; in short: as §1
KM12 = assay: Growth inhibition of human KM12 cells at 10 uM relative to control; settings: read-out: GI; in short: as §1
SNB-75 = assay: Growth inhibition of human SNB75 cells at 10 uM relative to control; settings: read-out: GI; in short: as §2
BT-549 = assay: Growth inhibition of human BT549 cells at 10 uM relative to control; settings: read-out: GI; in short: as §1
MCF7 = assay: Growth inhibition of human MCF7 cells at 10 uM relative to control; settings: read-out: GI; in short: as §1
RPMI-8226 = assay: Growth inhibition of human RPMI8226 cells at 10 uM relative to control; settings: read-out: GI; in short: as §1
CAKI-1 = assay: Growth inhibition of human CAKI-1 cells at 10 uM relative to control; settings: read-out: GI; in short: as §1
PC-3 = assay: Growth inhibition of human PC3 cells at 10 uM relative to control; settings: read-out: GI; in short: as §1
U-251 = assay: Growth inhibition of human U251 cells at 10 uM relative to control; settings: read-out: GI; in short: as §2
Mus musculus [2] = assay: Anticonvulsant activity in mouse assessed as protection against pentylenetetrazol-induced seizure at 1 mmol/kg, ip administered 30 min prior to pentylenetetrazol-challenge measured after 60 mins relative to control
OVCAR-8 = assay: Growth inhibition of human OVCAR8 cells at 10 uM relative to control; settings: read-out: GI; in short: as §1
EKVX = assay: Growth inhibition of human EKVX cells at 10 uM relative to control; settings: read-out: GI; in short: as §1
SF-539 = assay: Growth inhibition of human SF539 cells at 10 uM relative to control; settings: read-out: GI; in short: as §1
T47D = assay: Growth inhibition of human T47D cells at 10 uM relative to control; settings: read-out: GI; in short: as §2
OVCAR-5 = assay: Growth inhibition of human OVCAR5 cells at 10 uM relative to control; settings: read-out: GI; in short: as §1
SR = assay: Growth inhibition of human SR cells at 10 uM relative to control; settings: read-out: GI; in short: as §2
UACC-62 = assay: Growth inhibition of human UACC62 cells at 10 uM relative to control; settings: read-out: GI; in short: as §2
HL-60(TB) = assay: Growth inhibition of human HL-60(TB) cells at 10 uM relative to control; settings: read-out: GI
In short: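 Single-dose screen at 10 μM across the 60-cell-line tumour panel. Percent growth inhibition = 100 minus percent growth activity relative to untreated control.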

Mus musculus [3] = assay: Anticonvulsant activity in mouse assessed as protection against maximal electroshock-induced seizure at 1 mmol/kg, ip administered 30 min prior to maximal electroshock-challenge measured after 60 mins relative to control
OVCAR-4 = assay: Growth inhibition of human OVCAR4 cells at 10 uM relative to control; settings: read-out: GI; in short: as §1
MOLT-4 = assay: Growth inhibition of human MOLT4 cells at 10 uM relative to control; settings: read-out: GI; in short: as §1
HCT-15 = assay: Growth inhibition of human HCT15 cells at 10 uM relative to control; settings: read-out: GI; in short: as §1
HOP-62 = assay: Growth inhibition of human HOP62 cells at 10 uM relative to control; settings: read-out: GI; in short: as §1
SN12C = assay: Growth inhibition of human SN12C cells at 10 uM relative to control; settings: read-out: GI; in short: as §2
MDA-MB-468 = assay: Growth inhibition of human MDA-MB-468 cells at 10 uM relative to control; settings: read-out: GI; in short: as §1

With `Cc1ccccc1-n1c(C)nc2cc(NC(=O)c3ccccc3)ccc2c1=O` the inhibition of growth at 10 µM (ACHN) was 24%, the inhibition of growth at 10 µM (TK-10) was 24% and the inhibition of growth at 10 µM (SK-MEL-5) was 17%. For the same compound, the inhibition of growth at 10 µM (SNB-19) was 14%, the inhibition of growth at 10 µM (HCT-116) was 3.2% and the Activity (Mus musculus [1]) was 0%. The inhibition of growth at 10 µM (A498) was 23%, the inhibition of growth at 10 µM (A549) was 11% and the inhibition of growth at 10 µM (SF-295) was 29%. The inhibition of growth at 10 µM (K562) was 9%, the inhibition of growth at 10 µM (MDA-MB-435) was 16.3% and the inhibition of growth at 10 µM (Malme-3M) was 6%. It also gave an inhibition of growth at 10 µM (UO-31) of 2.5%, an inhibition of growth at 10 µM (M14) of 12% and an inhibition of growth at 10 µM (KM12) of 26.6%. For the same compound, the inhibition of growth at 10 µM (SNB-75) was 21.2%, the inhibition of growth at 10 µM (BT-549) was 18% and the inhibition of growth at 10 µM (MCF7) was 7%. The inhibition of growth at 10 µM (RPMI-8226) was 2%, the inhibition of growth at 10 µM (CAKI-1) was 4% and the inhibition of growth at 10 µM (PC-3) was 8%. It also gave an inhibition of growth at 10 µM (U-251) of 9%, an Activity (Mus musculus [2]) of 33% and an inhibition of growth at 10 µM (OVCAR-8) of 5%. It also gave an inhibition of growth at 10 µM (EKVX) of 11.1%, an inhibition of growth at 10 µM (SF-539) of 10% and an inhibition of growth at 10 µM (T47D) of 28%. It also gave an inhibition of growth at 10 µM (OVCAR-5) of 12%, an inhibition of growth at 10 µM (SR) of 3.5% and an inhibition of growth at 10 µM (UACC-62) of 23%. It also gave an inhibition of growth at 10 µM (HL-60(TB)) of 6%, an Activity (Mus musculus [3]) of 33% and an inhibition of growth at 10 µM (OVCAR-4) of 17.3%. For the same compound, the inhibition of growth at 10 µM (MOLT-4) was 8.2%, the inhibition of growth at 10 µM (HCT-15) was 3.7% and the inhibition of growth at 10 µM (HOP-62) was 5%. It also gave an inhibition of growth at 10 µM (SN12C) of 15% and an inhibition of growth at 10 µM (MDA-MB-468) of 2%.
